The values below come from ChEMBL document CHEMBL4007513, “Synthesis and Biological Evaluation of the First Triple Inhibitors of Human Topoisomerase 1, Tyrosyl-DNA Phosphodiesterase 1 (Tdp1), and Tyrosyl-DNA Phosphodiesterase 2 (Tdp2)” (J Med Chem, 2017).

Data set [1] addresses Tyrosyl-DNA phosphodiesterase 1 (Homo sapiens, UniProt Q9NUW8). The data set can be described thus: Inhibition of recombinant Tdp1 (unknown origin) assessed as decrease in hydrolysis of phosphodiester linkage between tyrosine residue and the 3' end of 5'-[32P]-DNA after 15 mins by PAGE analysis. The method in brief: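 The substrate was 5′-32P single-stranded oligo N14Y carrying a 3′-phosphotyrosine, at 1 nM, with 10 pM recombinant Tdp1. Products were run on 16% denaturing PAGE with phosphorimaging.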

The target in data set [2] is T1, Tyrosyl-DNA phosphodiesterase 2 (Homo sapiens) (UniProt O95551).
T1 sequence (whole entry): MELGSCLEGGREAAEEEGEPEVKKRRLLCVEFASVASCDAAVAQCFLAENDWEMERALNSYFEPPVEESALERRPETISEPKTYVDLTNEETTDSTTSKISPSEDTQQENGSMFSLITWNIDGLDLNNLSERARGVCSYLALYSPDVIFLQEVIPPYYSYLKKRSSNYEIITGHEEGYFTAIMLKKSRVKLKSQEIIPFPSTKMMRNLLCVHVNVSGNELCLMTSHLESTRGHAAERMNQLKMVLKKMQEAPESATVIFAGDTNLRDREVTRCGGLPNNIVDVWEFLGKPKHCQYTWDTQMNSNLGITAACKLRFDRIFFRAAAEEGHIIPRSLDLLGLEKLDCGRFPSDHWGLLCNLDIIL
Briefly: (§1) Inhibition of recombinant human Tdp2 assessed as decrease in alpha 32P-cordycepin-3'-labeled DNA breaks after 15 mins by PAGE analysis. The method in brief:
(§2)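 The substrate was the 18-mer single-stranded TY18 oligo, α32P-cordycepin-3′-labeled, at 1 nM, with 25 pM recombinant human Tdp2. Products were run on 16% denaturing PAGE.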

Data set [3] has as its target T2, Tyrosyl-DNA phosphodiesterase 2 (Homo sapiens, UniProt O95551).
T2 sequence (O95551 whole entry): T1 sequence (whole entry)
The description is as §1. A digest of the protocol: as §2

In a further data set the test system is HOP-62. Briefly: Cytotoxicity against human HOP62 cells after 48 hrs by SRB assay. In kind it is functional. The conditions noted are these: for GI50: HOP-62, 48 h. A digest of the protocol:
(§3)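 NCI-60 human cancer cell line screen. Five-concentration testing across 0.01 to 100 μM, done only for compounds selected from a one-concentration preliminary test. Read-out was GI50.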

Another data set has as its system SF-539. Briefly: Cytotoxicity against human SF539 cells after 48 hrs by SRB assay. In kind it is functional. Particulars: for GI50: SF-539, 48 h. The method in brief:
as §3

Another data set deals with UACC-62. Briefly: Cytotoxicity against human UACC62 cells after 48 hrs by SRB assay. The conditions noted are these: for GI50: UACC-62, 48 h. In kind it is functional. The method in brief:
as §3

The next data set relates to OVCAR-3. Briefly: Cytotoxicity against human OVCAR3 cells after 48 hrs by SRB assay. In kind it is functional. The conditions noted are these: for GI50: OVCAR-3, 48 h. A digest of the protocol: as §3
The subject of a further data set is SN12C. Briefly: Cytotoxicity against human SN12C cells after 48 hrs by SRB assay. The class given is functional. The method in brief: as §3
Another data set concerns MCF7. Briefly: Cytotoxicity against human MCF7 cells after 48 hrs by SRB assay. Particulars: for GI50: MCF7, 48 h. The class given is functional. A digest of the protocol: as §3
Data set [4] deals with T3, DNA topoisomerase 1 (Homo sapiens) (UniProt P11387).
T3 sequence (whole entry): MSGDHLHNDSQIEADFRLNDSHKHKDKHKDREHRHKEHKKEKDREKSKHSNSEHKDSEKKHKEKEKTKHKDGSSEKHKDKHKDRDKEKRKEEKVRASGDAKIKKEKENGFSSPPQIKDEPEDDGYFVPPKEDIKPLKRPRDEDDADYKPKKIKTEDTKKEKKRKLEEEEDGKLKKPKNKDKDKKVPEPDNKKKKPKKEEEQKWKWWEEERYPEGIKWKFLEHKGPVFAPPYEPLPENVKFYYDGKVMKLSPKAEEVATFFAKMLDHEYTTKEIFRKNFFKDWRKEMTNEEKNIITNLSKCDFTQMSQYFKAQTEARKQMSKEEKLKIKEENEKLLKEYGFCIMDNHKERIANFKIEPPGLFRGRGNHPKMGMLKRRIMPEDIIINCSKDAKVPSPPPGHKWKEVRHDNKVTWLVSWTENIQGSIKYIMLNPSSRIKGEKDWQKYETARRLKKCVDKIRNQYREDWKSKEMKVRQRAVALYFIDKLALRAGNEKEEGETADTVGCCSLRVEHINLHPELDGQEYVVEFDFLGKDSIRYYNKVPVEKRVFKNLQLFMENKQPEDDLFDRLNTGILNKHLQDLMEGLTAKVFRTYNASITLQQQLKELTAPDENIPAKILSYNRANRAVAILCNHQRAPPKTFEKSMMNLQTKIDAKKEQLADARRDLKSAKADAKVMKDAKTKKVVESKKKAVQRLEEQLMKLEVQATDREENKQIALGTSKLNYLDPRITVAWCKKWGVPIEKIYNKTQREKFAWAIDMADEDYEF
Briefly: Inhibition of recombinant Top1 (unknown origin) assessed as increase in [32P]-DNA breaks after 20 mins by PAGE analysis. The method in brief:
(§4)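 The substrate was a 3′-32P 117-bp oligonucleotide holding Top1 cleavage sites, at about 2 nM, with recombinant Top1. Compounds were tested at 0.1, 1.0, 10 and 100 μM. Reactions were stopped with 0.5% SDS and run on 20% denaturing PAGE.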

In data set [5] the target is T3, DNA topoisomerase 1 (Homo sapiens). Briefly: Inhibition of recombinant Top1 (unknown origin) assessed as increase in [32P]-DNA breaks at 0.1 to 100 uM after 20 mins by PAGE analysis. The method in brief:
as §4

The subject of the next data set is CCRF-CEM. Briefly: Induction of DNA damage in human CCRF-CEM cells assessed as formation of gamma-H2AX foci at 100 to 1000 nM after 2 hrs by DAPI staining-based confocal microscopy. In kind it is functional, cell-based. The method in brief:
(§5)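 Freshly purified human PBMCs (from healthy donors) or CCRF-CEM leukemia cells were used at 2 mil/mL in RPMI 1640 with 10% FBS, penicillin and streptomycin. Cells were dosed at 100 nM and 1 μM for 2 h at 37 °C. They were then fixed in 2% paraformaldehyde, cytospun and blocked in 5% BSA. Staining used anti-γ-H2AX with an Alexa 488 secondary and DAPI, and foci were imaged by confocal microscopy.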

The next data set deals with PBMC. Briefly: Induction of DNA damage in human PBMC assessed as formation of gamma-H2AX foci at 100 to 1000 nM after 2 hrs by DAPI staining-based confocal microscopy. The conditions noted are these: 1 µM. In kind it is cell-based. A digest of the protocol: as §5

Active and inactive are the calls of the source. The rule behind the calls is not given here. Some results are limits rather than exact numbers.

Tyrosyl-DNA phosphodiesterase 1, sequence (Q9NUW8 whole entry): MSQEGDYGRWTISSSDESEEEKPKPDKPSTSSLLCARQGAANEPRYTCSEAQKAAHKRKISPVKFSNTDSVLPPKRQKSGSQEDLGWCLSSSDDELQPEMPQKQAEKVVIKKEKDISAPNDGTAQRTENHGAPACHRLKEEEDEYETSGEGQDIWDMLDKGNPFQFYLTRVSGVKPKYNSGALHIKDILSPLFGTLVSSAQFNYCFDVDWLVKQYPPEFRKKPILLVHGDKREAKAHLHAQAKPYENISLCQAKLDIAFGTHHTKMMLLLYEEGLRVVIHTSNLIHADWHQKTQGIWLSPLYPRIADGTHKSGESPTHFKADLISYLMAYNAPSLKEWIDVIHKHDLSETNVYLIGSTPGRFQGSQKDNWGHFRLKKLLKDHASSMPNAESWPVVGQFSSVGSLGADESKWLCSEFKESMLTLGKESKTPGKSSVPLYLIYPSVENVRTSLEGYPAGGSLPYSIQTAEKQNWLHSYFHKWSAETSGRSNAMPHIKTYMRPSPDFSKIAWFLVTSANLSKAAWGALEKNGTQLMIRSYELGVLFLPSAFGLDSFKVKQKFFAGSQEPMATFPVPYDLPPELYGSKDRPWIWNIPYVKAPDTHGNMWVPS

As to `COc1cnc2c(c1)C(=O)c1c-2n(CCCN2CCCC2)c(=O)c2cc([N+](=O)[O-])ccc12`, the IC50 in [1] is 1000 to 12000 nM; in data set [3] it was 37000 to 111000 nM. In addition, the inhibition result in data set [1] and in [2] was “Dose-dependent effect” throughout. For the same compound, the GI50 is under 10 nM in the data set on HOP-62; 31 nM in the data set with SF-539; 15 nM with UACC-62; 59 nM in the data set with OVCAR-3; 36 nM in the data set with SN12C; under 10 nM in the data set on MCF7. Further, the inhibition entry in data set [4] is “Active”.
Consider `COc1cnc2c(c1)C(=O)c1c-2n(CCCN2CCNCC2)c(=O)c2cc([N+](=O)[O-])ccc12`, for which the figures for the IC50 in [1] and in [3] were 12000 to 37000 nM and 37000 to 111000 nM, respectively. Further, the inhibition result in data set [1] and in data set [2] was “Dose-dependent effect” in each case. For the same compound, the GI50 in the data set with HOP-62 worked out at 65 nM; with SF-539, 355 nM; in the data set with UACC-62, 175 nM; with OVCAR-3 it was 1190 nM; in the data set with SN12C, 230 nM; with MCF7 it was 36 nM. Moreover, the inhibition entry in data set [4] was “Active”.
In the case of `COc1cnc2c(c1)C(=O)c1c-2n(CCCN2CCN(CCO)CC2)c(=O)c2cc([N+](=O)[O-])ccc12`, the IC50 in data set [1] and in data set [3] was over 111000 nM in each case. Further, the inhibition entry in [1] and in [2] was “Dose-dependent effect” each time. In addition, the GI50 in the data set on HOP-62 came out at 2760 nM; in the data set with SF-539 it was 1700 nM; in the data set with UACC-62, 1220 nM; in the data set on OVCAR-3 it was 1460 nM; with MCF7 it was 142 nM. For the same compound, the inhibition result in data set [4] was “Active”.
As to `COc1cnc2c(c1)C(=O)c1c-2n(CCCNC(C)C)c(=O)c2cc([N+](=O)[O-])ccc12`, in data set [5], the inhibition result was “Active”. Moreover, the values for the IC50 in data set [1] and in data set [3] were 12000 to 37000 nM and 37000 to 111000 nM, respectively. Also, the inhibition entry in [1] and in data set [2] was “Dose-dependent effect” throughout. Also, the GI50 turned out to be 85 nM with HOP-62; 51 nM in the data set with SF-539; 19 nM with UACC-62; 82 nM in the data set with OVCAR-3; 39 nM in the data set on SN12C; 12 nM in the data set on MCF7. For the same compound, the outcome with CCRF-CEM was Active. Further, in the data set on PBMC, the Activity result is on record as “Non-Toxic”.
Regarding `COc1cnc2c(c1)C(=O)c1c-2n(CCCBr)c(=O)c2cc([N+](=O)[O-])ccc12`, the IC50 in data set [1] lay in the range of 12000 to 37000 nM; in data set [3], 37000 to 111000 nM. The inhibition result in data set [1] and in data set [2] was “Dose-dependent effect” each time. Also, the GI50 with HOP-62 was 58 nM; with SF-539 it was 279 nM; with UACC-62, 82 nM; with OVCAR-3 it was 248 nM; in the data set on SN12C it was 269 nM; with MCF7, 46 nM. Also, the inhibition entry in [4] was “Active”.
For the compound `COc1cnc2c(c1)C(=O)c1c-2n(CCCN2CCC(N)CC2)c(=O)c2cc([N+](=O)[O-])ccc12`, the IC50 in data set [1] and in [3] was 1000 to 12000 nM each time. Moreover, the inhibition result in data set [1] and in data set [2] was “Dose-dependent effect” in each case. For the same compound, the result in the data set with HOP-62, in the data set on SF-539, with UACC-62, with OVCAR-3, in the data set on SN12C and in the data set with MCF7 was inactive. In addition, the outcome in the data set with CCRF-CEM was Active. In addition, the Activity entry in the data set on PBMC is “Non-Toxic”. Also, the inhibition result in data set [4] was “Active”.
With `COc1cnc2c(c1)C(=O)c1c-2n(CCCNCCN2CCOCC2)c(=O)c2cc([N+](=O)[O-])ccc12`, the inhibition result in [5] is “Active”. The IC50 was 12000 to 37000 nM in data set [1] and 37000 to 111000 nM in data set [3]. For the same compound, the inhibition entry in data set [1] and in [2] was “Dose-dependent effect” throughout. For the same compound, the GI50 with HOP-62 is 150 nM; in the data set with SF-539, 311 nM; in the data set with UACC-62, 44 nM; in the data set with OVCAR-3, 315 nM; in the data set with SN12C, 80 nM; in the data set on MCF7 it was 32 nM.
On to `COc1cnc2c(c1)C(=O)c1c-2n(CCCN2CCN(C)CC2)c(=O)c2cc([N+](=O)[O-])ccc12`, for which the IC50 in [1] and in data set [3] was 12000 to 37000 nM throughout. For the same compound, the inhibition result in data set [1] and in data set [2] was “Dose-dependent effect” each time. Also, the GI50 was 81 nM with HOP-62; 191 nM with SF-539; 183 nM in the data set with UACC-62; 171 nM in the data set with OVCAR-3; 214 nM in the data set on SN12C; 16 nM with MCF7. The inhibition result in [4] is “Active”.
Turning to `CC[C@@]1(O)C(=O)OCc2c1cc1n(c2=O)Cc2cc3ccccc3nc2-1` [CAMPTOTHECIN], the GI50 with HOP-62 was under 10 nM; in the data set with SF-539, under 10 nM; with UACC-62 it was under 10 nM; with MCF7, 13 nM. The outcome in the data set with CCRF-CEM was Active. Besides, in the data set with PBMC, the Activity result was “Non-Toxic”.
`CCNCCCn1c2c(c3ccc([N+](=O)[O-])cc3c1=O)C(=O)c1cc(OC)cnc1-2`: in data set [5], the inhibition result was “Active”. The IC50 was 1000 to 12000 nM in data set [1] and 37000 to 111000 nM in [3]. Besides, the inhibition entry in data set [1] and in [2] was “Dose-dependent effect” in each case. The GI50 turned out to be 107 nM in the data set on HOP-62; 70 nM with SF-539; 27 nM in the data set with UACC-62; 62 nM in the data set with OVCAR-3; 53 nM in the data set with SN12C; 19 nM in the data set on MCF7. For the same compound, in the data set on CCRF-CEM, the outcome was Active. Moreover, the Activity result in the data set on PBMC is “Non-Toxic”.
`CNCCCn1c2c(c3ccc([N+](=O)[O-])cc3c1=O)C(=O)c1cc(OC)cnc1-2`: the results for the IC50 in data set [1] and in [3] were 1000 to 12000 nM and 37000 to 111000 nM, respectively. Also, the inhibition result in data set [1] and in [2] was “Dose-dependent effect” in each case. The 50% growth inhibitory concentration (GI50) amounted to 30 nM in the data set with HOP-62; 51 nM in the data set with SF-539; 20 nM in the data set with UACC-62; 174 nM in the data set with OVCAR-3; 46 nM with SN12C; 1060 nM in the data set with MCF7. In addition, the inhibition entry in data set [4] is “Active”.
